Results as given in ChEMBL document CHEMBL5257120 (Bioorg Med Chem, 2023).

Experiments:
[1] = Hepatotoxicity in Swiss albino mouse assessed as SGPT level at 50 mg/kg, po administered for 7 days (reference value: 17.01 +/- 2.33 U/L); format: toxicity, organism-based; details: in vivo, 168 h, time 7 day
Outline: (§1)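 Single acute oral dose (5, 50, 300 or 1000 mg/kg) given to Swiss albino mice, n = 6, with 7-day observation. At the end, haematological and serum biochemical parameters were measured. Compared with untreated controls; mean ± SE, ANOVA, p < 0.05.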

[2] = Hepatotoxicity in Swiss albino mouse assessed as albumin level at 50 mg/kg, po administered for 7 days (reference value: 4.12 +/- 0.17 g/dl); format: toxicity, organism-based; details: in vivo, 168 h, time 7 day; outline: as §1
[3] = Toxicity in Swiss albino mouse assessed as change in relative lungs weight at 5 to 1000 mg/kg, po administered for 7 days; format: organism-based; details: in vivo, 168 h, dose 5-1000 mg/kg, time 7 day
[4] = Hepatotoxicity in Swiss albino mouse assessed as SGOT level at 5 mg/kg, po administered for 7 days (reference value: 31.51 +/- 6.31 U/L); format: toxicity, organism-based; details: in vivo, 168 h, time 7 day; outline: as §1
[5] = Antiinflammatory activity in mouse peritoneal macrophage assessed as reduction in LPS-induced TNFalpha production at 1 ug/ml; format: functional; details: dose 1 µg/ml
[6] = Hepatotoxicity in Swiss albino mouse assessed as albumin level at 300 mg/kg, po administered for 7 days (reference value: 4.12 +/- 0.17 g/dl); format: toxicity, organism-based; details: in vivo, 168 h, time 7 day; outline: as §1
[7] = Hepatotoxicity in Swiss albino mouse assessed as serum protein level at 1000 mg/kg, po administered for 7 days (reference value: 5.73 +/- 0.21 mg/ml); format: toxicity, organism-based; details: in vivo, 168 h, time 7 day; outline: as §1
[8] = Toxicity in Swiss albino mouse assessed as WBC level at 50 mg/kg, po administered for 7 days (reference value: 5.29 +/- 0.51 10^3/mm3); format: organism-based; details: in vivo, 168 h, time 7 day
[9] = Toxicity in Swiss albino mouse assessed as change in body weight at 50 mg/kg, po administered for 7 days (reference value: 29.35 +/- 0.57 g); format: organism-based; details: in vivo, 168 h, time 7 day
[10] = Toxicity in Swiss albino mouse assessed as change in absolute kidney weight at 5 to 1000 mg/kg, po administered for 7 days; format: organism-based; details: in vivo, 168 h, dose 5-1000 mg/kg, time 7 day
[11] = Hepatotoxicity in Swiss albino mouse assessed as SGPT level at 1000 mg/kg, po administered for 7 days (reference value: 17.01 +/- 2.33 U/L); format: toxicity, organism-based; details: in vivo, 168 h, time 7 day; outline: as §1
[12] = Toxicity in Swiss albino mouse assessed as change in absolute lungs weight at 5 to 1000 mg/kg, po administered for 7 days; format: organism-based; details: in vivo, 168 h, dose 5-1000 mg/kg, time 7 day
[13] = Hepatotoxicity in Swiss albino mouse assessed as serum protein level at 300 mg/kg, po administered for 7 days (reference value: 5.73 +/- 0.21 mg/ml); format: toxicity, organism-based; details: in vivo, 168 h, time 7 day; outline: as §1
[14] = Toxicity in Swiss albino mouse assessed as haemoglobin level at 1000 mg/kg, po administered for 7 days (reference value: 15.66 +/- 0.80 g/dl); format: organism-based; details: in vivo, 168 h, time 7 day
[15] = Toxicity in Swiss albino mouse assessed as WBC level at 5 mg/kg, po administered for 7 days (reference value: 5.29 +/- 0.51 10^3/mm3); format: organism-based; details: in vivo, 168 h, time 7 day
[16] = Toxicity in Swiss albino mouse assessed as triglyceride level at 1000 mg/kg, po administered for 7 days (reference value: 136.88 +/- 3.12 mg/dl); format: organism-based; details: in vivo, 168 h, time 7 day
[17] = Cytotoxicity against african green monkey Vero cells incubated for 72 hrs by Sulphorhodamine assay; format: toxicity, cell-based; details: African green monkey (Chlorocebus sabaeus)
[18] = Toxicity in Swiss albino mouse assessed as haemoglobin level at 300 mg/kg, po administered for 7 days (reference value: 15.66 +/- 0.80 g/dl); format: organism-based; details: in vivo, 168 h, time 7 day
[19] = Toxicity in Swiss albino mouse assessed as haemoglobin level at 5 mg/kg, po administered for 7 days (reference value: 15.66 +/- 0.80 g/dl); format: organism-based; details: in vivo, 168 h, time 7 day
[20] = Toxicity in Swiss albino mouse assessed as change in body weight at 1000 mg/kg, po administered for 7 days (reference value: 29.35 +/- 0.57 g); format: organism-based; details: in vivo, 168 h, time 7 day
[21] = Toxicity in Swiss albino mouse assessed as haemoglobin level at 50 mg/kg, po administered for 7 days (reference value: 15.66 +/- 0.80 g/dl); format: organism-based; details: in vivo, 168 h, time 7 day
[22] = Hepatotoxicity in Swiss albino mouse assessed as serum protein level at 50 mg/kg, po administered for 7 days (reference value: 5.73 +/- 0.21 mg/ml); format: toxicity, organism-based; details: in vivo, 168 h, time 7 day; outline: as §1
[23] = Toxicity in Swiss albino mouse assessed as change in absolute spleen weight at 5 to 1000 mg/kg, po administered for 7 days; format: organism-based; details: in vivo, 168 h, dose 5-1000 mg/kg, time 7 day
[24] = Hepatotoxicity in Swiss albino mouse assessed as alkaline phosphatase level at 50 mg/kg, po administered for 7 days (reference value: 260.10 +/- 26.76 U/L); format: toxicity, organism-based; details: in vivo, 168 h, time 7 day; outline: as §1
[25] = Toxicity in Swiss albino mouse assessed as change in body weight at 300 mg/kg, po administered for 7 days (reference value: 29.35 +/- 0.57 g); format: organism-based; details: in vivo, 168 h, time 7 day
[26] = Toxicity in Swiss albino mouse assessed as cholesterol level at 300 mg/kg, po administered for 7 days (reference value: 140.17 +/- 3.76 mg/dl); format: organism-based; details: in vivo, 168 h, time 7 day
[27] = Toxicity in Swiss albino mouse assessed as change in absolute liver weight at 5 to 1000 mg/kg, po administered for 7 days; format: organism-based; details: in vivo, 168 h, dose 5-1000 mg/kg, time 7 day
[28] = Hepatotoxicity in Swiss albino mouse assessed as serum protein level at 5 mg/kg, po administered for 7 days (reference value: 5.73 +/- 0.21 mg/ml); format: toxicity, organism-based; details: in vivo, 168 h, time 7 day; outline: as §1
[29] = Toxicity in Swiss albino mouse assessed as change in body weight at 5 mg/kg, po administered for 7 days (reference value: 29.35 +/- 0.57 g); format: organism-based; details: in vivo, 168 h, time 7 day
[30] = Toxicity in Swiss albino mouse assessed as change in absolute brain weight at 5 to 1000 mg/kg, po administered for 7 days; format: organism-based; details: in vivo, 168 h, dose 5-1000 mg/kg, time 7 day
[31] = Toxicity in Swiss albino mouse assessed as change in absolute heart weight at 5 to 1000 mg/kg, po administered for 7 days; format: organism-based; details: in vivo, 168 h, dose 5-1000 mg/kg, time 7 day
[32] = Renal toxicity in Swiss albino mouse assessed as creatinine level at 300 mg/kg, po administered for 7 days (reference value: 0.76 +/- 0.06 mg/dl); format: organism-based; details: in vivo, 168 h, time 7 day; outline: as §1
[33] = organism: Homo sapiens; experiment: Selectivity ratio, ratio of inhibition of HDAC in human HeLa nuclear extract assessed as residual activity to inhibition of human recombinant HDAC6 assessed as residual activity
Outline: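 Compounds at 20 μM tested by fluorometric assay on HeLa nuclear extract (class I/II HDACs) and on human recombinant HDAC6. Residual activity is expressed relative to untreated control. Selectivity is the ratio of PanHDAC to HDAC6 residual activity: ≥7 high, 2.5–6.9 moderate, <2.5 low.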

[34] = Toxicity in Swiss albino mouse assessed as triglyceride level at 300 mg/kg, po administered for 7 days (reference value: 136.88 +/- 3.12 mg/dl); format: organism-based; details: in vivo, 168 h, time 7 day
[35] = Toxicity in Swiss albino mouse assessed as cholesterol level at 50 mg/kg, po administered for 7 days (reference value: 140.17 +/- 3.76 mg/dl); format: organism-based; details: in vivo, 168 h, time 7 day

SMILES: COc1cc(C2/C(=C/c3ccc(/C=C/C(=O)NO)cc3)C(=O)c3cc(OC)c(OC)c(OC)c32)cc(OC)c1OC (stereo not given)
- Activity [1]: 19.56 U/L
- Activity [2]: 4.36 g/dL
- Activity [3]: Non-Toxic
- Activity [4]: 28.87 U/L
- Activity [5]: 1019.21 pg/mL
- Activity [6]: 4.46 g/dL
- Activity [7]: 5.87 mg/mL
- Activity [8]: 4.34 10^3/mm3
- Activity [9]: 28.18 g
- Activity [10]: Non-Toxic
- Activity [11]: 22.91 U/L
- Activity [12]: Non-Toxic
- Activity [13]: 5.45 mg/mL
- Activity [14]: 16.73 g/dL
- Activity [15]: 5.01 10^3/mm3
- Activity [16]: 130.21 mg/dL
- IC50 at 72 h [17]: 100 µM
- Activity [18]: 16.77 g/dL
- Activity [19]: 17.63 g/dL
- Activity [20]: 27.43 g
- Activity [21]: 15.54 g/dL
- Activity [22]: 5.64 mg/mL
- Activity [23]: Non-Toxic
- Activity [24]: 281.72 U/L
- Activity [25]: 30.22 g
- Activity [26]: 157.14 mg/dL
- Activity [27]: Non-Toxic
- Activity [28]: 5.44 mg/mL
- Activity [29]: 28.17 g
- Activity [30]: Non-Toxic
- Activity [31]: Non-Toxic
- Activity [32]: 0.64 mg/dL
- Ratio [33]: < 0.5
- Activity [34]: 127.18 mg/dL
- Activity [35]: 157.99 mg/dL
